Test results: ChEMBL document CHEMBL1152539, “Synthesis and evaluation of bioactive naphthoquinones from the Brazilian medicinal plant, Tabebuia avellanedae” (Bioorg Med Chem, 2009)
In brackets after ≈: the same amount, converted by molar mass.

How the values were obtained:
[1] = test system: MCF7; assay: Antiproliferative activity against human MCF7 cells after 72 hrs by trypan blue exclusion assay; format: functional, cell-based; settings: MCF7, 72 h
Outline: (§1)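 Cells were kept in DMEM with 10% fetal serum and exposed to four concentrations of compound for 72 h at 37 °C in humidified 5% CO₂. They were then stained with 0.25% trypan blue for 20 min, and viable cells were counted by light microscopy. IC₅₀ was derived from separate experiments run in triplicate.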

[2] = test system: Paecilomyces variotii; assay: Antimicrobial activity against Paecilomyces variotii NBRC4855 after 3-5 days by broth dilution method; settings: NBRC4855, 3-5 days
[3] = test system: Pseudomonas aeruginosa; assay: Antimicrobial activity against Pseudomonas aeruginosa NBRC13275 after 24 hrs by broth dilution method; format: functional; settings: NBRC13275, 24 h
Outline: (§2)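 Modified NCCLS broth dilution. A 50 µL aliquot of bacterial cells (10⁶/mL in 0.85% NaCl) was added to 1 mL Mueller-Hinton broth containing compound over a 0.1–100 range.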

[4] = test system: Bacillus mycoides; assay: Antimicrobial activity against Bacillus mycoides ATCC 11778 after 24 hrs by broth dilution method; format: functional; settings: ATCC 11778, 24 h; outline: as §2
[5] = Cytotoxicity against human Raji cells assessed as cell viability at 1000 molar ratio after 48 hrs by trypan blue staining; format: cell-based; settings: read-out: Activity
Outline: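 Raji cells were exposed for 48 h at 37 °C to n-butyric acid (4 mM), TPA (32 pmol) and test compound, as in the EBV-EA induction setup. Viability of the treated cells was then measured by trypan blue staining.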

[6] = test system: Naganishia albida; assay: Antimicrobial activity against Cryptococcus albidus NBRC0378 after 3-5 days by broth dilution method; settings: NBRC0378, 3-5 days
[7] = test system: PC-3; assay: Antiproliferative activity against human PC3 cells after 72 hrs by trypan blue exclusion assay; format: functional, cell-based; settings: PC-3, 72 h; outline: as §1
[8] = test system: Aspergillus fumigatus; assay: Antimicrobial activity against Aspergillus fumigatus NBRC4400 after 3-5 days by broth dilution method; settings: NBRC4400, 3-5 days
[9] = test system: Saccharomyces cerevisiae; assay: Antimicrobial activity against Saccharomyces cerevisiae NBRC10114 after 24 hrs by broth dilution method; format: functional; settings: NBRC10114, 24 h
[10] = test system: A549; assay: Antiproliferative activity against human A549 cells after 72 hrs by trypan blue exclusion assay; format: functional, cell-based; settings: A549, 72 h; outline: as §1
[11] = test system: Raji; assay: Inhibition of 12-O-tetradecanoylphorbol-13-acetate-induced EBV-early antigen activation in human Raji cells assessed as EA induction at 1000 molar ratio after 48 hrs by immunofluorescence technique relative to 12-O-tetradecanoylphorbol-13-acetate; format: cell-based; settings: human gammaherpesvirus 4
Outline: (§3)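 Raji cells were incubated for 48 h at 37 °C in medium with n-butyric acid (4 mM), TPA (32 pmol) and graded amounts of test compound. Smears were stained for EBV-EA by indirect immunofluorescence, and positive cells were counted among at least 500 cells. Assays were run in triplicate. Activity was expressed relative to the n-butyric acid plus TPA control, set as 100%.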

[12] = test system: Escherichia coli; assay: Antimicrobial activity against Escherichia coli ATCC 11775 after 24 hrs by broth dilution method; format: functional; settings: ATCC 11775, 24 h; outline: as §2
[13] = test system: Salmonella enteritidis; assay: Antimicrobial activity against Salmonella enteritidis OPS10 after 24 hrs by broth dilution method; format: functional, Salmonella enterica subsp. enterica serovar Enteritidis; settings: Salmonella enterica, OPS10, 24 h; outline: as §2
[14] = test system: Raji; assay: Inhibition of 12-O-tetradecanoylphorbol-13-acetate-induced EBV-early antigen activation in human Raji cells assessed as EA induction at 500 molar ratio after 48 hrs by immunofluorescence technique relative to 12-O-tetradecanoylphorbol-13-acetate; format: cell-based; set-up: scale not given: the % may be the effect or the level left; settings: human gammaherpesvirus 4; outline: as §3
[15] = Antiproliferative activity against human Hs888Lu cells after 72 hrs by trypan blue exclusion assay; format: cell-based; outline: as §1
[16] = Antiproliferative activity against human SVCT-M12 cells after 72 hrs by trypan blue exclusion assay; format: cell-based; settings: SVCT-M12, 72 h; outline: as §1
[17] = test system: Penicillium expansum; assay: Antimicrobial activity against Penicillium expansum NBRC8800 after 3-5 days by broth dilution method; settings: NBRC8800, 3-5 days
[18] = test system: Bacillus subtilis; assay: Antimicrobial activity against Bacillus subtilis NBRC3134 after 24 hrs by broth dilution method; format: functional; settings: NBRC3134, 24 h; outline: as §2
[19] = test system: Staphylococcus aureus; assay: Antimicrobial activity against Staphylococcus aureus NBRC13276 after 24 hrs by broth dilution method; format: functional; settings: NBRC13276, 24 h; outline: as §2
[20] = test system: Raji; assay: Inhibition of 12-O-tetradecanoylphorbol-13-acetate-induced EBV-early antigen activation in human Raji cells assessed as EA induction at 100 molar ratio after 48 hrs by immunofluorescence technique relative to 12-O-tetradecanoylphorbol-13-acetate; format: cell-based; set-up: scale not given: the % may be the effect or the level left; settings: human gammaherpesvirus 4; outline: as §3
[21] = test system: Candida albicans; assay: Antimicrobial activity against Candida albicans NBRC1060 after 3-5 days by broth dilution method; settings: NBRC1060, 3-5 days
[22] = test system: Raji; assay: Inhibition of 12-O-tetradecanoylphorbol-13-acetate-induced EBV-early antigen activation in human Raji cells assessed as EA induction at 10 molar ratio after 48 hrs by immunofluorescence technique relative to 12-O-tetradecanoylphorbol-13-acetate; format: cell-based; set-up: scale not given: the % may be the effect or the level left; settings: human gammaherpesvirus 4; outline: as §3
[23] = Inhibition of 12-O-tetradecanoylphorbol-13-acetate-induced EBV-early antigen activation in human Raji cells after 48 hrs by immunofluorescence technique; format: cell-based, human gammaherpesvirus 4; outline: as §3
[24] = Anticancer activity against DMBA/TPA-induced skin cancer in mouse assessed as incidence of papilloma at 85 nmol administered before TPA challenge measured after 15 weeks; format: functional
Outline: (§4)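 Mouse two-stage skin model: DMBA 390 nmol in 0.1 mL acetone applied topically by pipet. One week later, the same skin site was painted with test compound (85 nmol in acetone) or acetone alone, 60 min before TPA (1.7 nmol). Tumor response was scored as the average number of papillomas per mouse and the percentage of mice bearing papillomas.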

[25] = test system: Saccharomyces cerevisiae; assay: Antimicrobial activity against Saccharomyces cerevisiae NBRC10114 after 3-5 days by broth dilution method; settings: NBRC10114, 3-5 days
[26] = test system: Naganishia albida; assay: Antimicrobial activity against Cryptococcus albidus NBRC0378 after 24 hrs by broth dilution method; format: functional; settings: NBRC0378, 24 h
[27] = test system: Hepatocyte; assay: Antiproliferative activity against human hepatocytes after 72 hrs by trypan blue exclusion assay; format: cell-based; outline: as §1
[28] = Anticancer activity against DMBA/TPA-induced skin cancer in mouse assessed as number of papillomas per mouse at 85 nmol administered before TPA challenge measured after 20 weeks; format: functional; outline: as §4
[29] = Antiproliferative activity against human skin fibroblast after 72 hrs by trypan blue exclusion assay; format: cell-based; outline: as §1
[30] = Anticancer activity against DMBA/TPA-induced skin cancer in mouse assessed as incidence of papilloma at 85 nmol administered before TPA challenge measured after 20 weeks; format: functional; outline: as §4
[31] = Anticancer activity against DMBA/TPA-induced skin cancer in mouse assessed as incidence of papilloma at 85 nmol administered before TPA challenge measured after 10 weeks; format: functional; outline: as §4
[32] = test system: Aspergillus fumigatus; assay: Antimicrobial activity against Aspergillus fumigatus NBRC4400 after 24 hrs by broth dilution method; format: functional; settings: NBRC4400, 24 h
[33] = test system: Paecilomyces variotii; assay: Antimicrobial activity against Paecilomyces variotii NBRC4855 after 24 hrs by broth dilution method; format: functional; settings: NBRC4855, 24 h

SMILES | IC50 [1] | MIC [2] | MIC [3] | MIC [4] | viability at 48 h, 1000 molar ratio [5] | MIC [6] | MIC [8] | IC50 [10] | EA induction relative to TPA control [11] | MIC [12] | MIC [13] | Activity [14] | MIC [17] | MIC [18] | MIC [19] | Activity [20] | MIC [21] | Activity [22] | IC50 [23] | MIC [25] | also measured
C[C@H](O)c1cc2c(o1)C(=O)c1c(O)cccc1C2=O | 2.61 µM | 50 µg/mL (≈ 194 µM) | > 100 µg/mL | 1.56 µg/mL (≈ 6.04 µM) | 60% | 1.56 µg/mL (≈ 6.04 µM) | 25 µg/mL (≈ 96.8 µM) | 4.31 µM | 7.4% | > 100 µg/mL | > 100 µg/mL | 26.5% | 50 µg/mL (≈ 194 µM) | 1.56 µg/mL (≈ 6.04 µM) | 6.25 µg/mL (≈ 24.2 µM) | 58.2% | 25 µg/mL (≈ 96.8 µM) | 80.5% | 271 mol ratio/32 pmol TPA |  | IC50 [7]: 1.57 µM; MIC [9]: 3.13 µg/mL (≈ 12.1 µM); EC50 [15]: 14.6 µM; EC50 [16]: 14.6 µM
C[C@@H](O)c1cc2c(o1)C(=O)c1cccc(O)c1C2=O |  | 25 µg/mL (≈ 96.8 µM) | > 100 µg/mL | 0.78 µg/mL (≈ 3.02 µM) | 70% |  | 12.5 µg/mL (≈ 48.4 µM) |  | 0% | > 100 µg/mL | > 100 µg/mL | 9.7% | 25 µg/mL (≈ 96.8 µM) | 0.78 µg/mL (≈ 3.02 µM) | 3.13 µg/mL (≈ 12.1 µM) | 24.7% | 25 µg/mL (≈ 96.8 µM) | 59.4% | 38.9 mol ratio/32 pmol TPA | 3.13 µg/mL (≈ 12.1 µM) | Activity [24]: 47%; MIC [26]: 1.56 µg/mL (≈ 6.04 µM); EC50 [27]: 29.8 µM; Activity [28]: 3.9; EC50 [29]: 39.7 µM; Activity [30]: 67%; Activity [31]: 7%
C[C@@H]1[C@H](O)[C@@H](C)/C=C/C=C/C=C/C=C/C=C/C=C/C=C/[C@H](O[C@@H]2O[C@H](C)[C@@H](O)[C@H](N)[C@@H]2O)C[C@@H]2O[C@](O)(C[C@@H](O)C[C@@H](O)[C@H](O)CC[C@@H](O)C[C@@H](O)CC(=O)O[C@H]1C)C[C@H](O)[C@H]2C(=O)O [AMPHOTERICIN B] |  |  |  |  |  | 1.56 µg/mL (≈ 1.69 µM) |  |  |  |  |  |  | 1.56 µg/mL (≈ 1.69 µM) |  |  |  | 1.56 µg/mL (≈ 1.69 µM) |  |  | 0.78 µg/mL (≈ 0.844 µM) | MIC [32]: 1.56 µg/mL (≈ 1.69 µM); MIC [33]: 0.78 µg/mL (≈ 0.844 µM)
C[C@H](O)c1cc2c(o1)C(=O)c1cccc(O)c1C2=O | 0.51 µM |  | > 100 µg/mL | 0.78 µg/mL (≈ 3.02 µM) | 60% |  |  | 0.78 µM | 0% | > 100 µg/mL | > 100 µg/mL | 4.4% | 25 µg/mL (≈ 96.8 µM) | 0.78 µg/mL (≈ 3.02 µM) | 3.13 µg/mL (≈ 12.1 µM) | 16.9% | 25 µg/mL (≈ 96.8 µM) | 50% | 33.2 mol ratio/32 pmol TPA | 3.13 µg/mL (≈ 12.1 µM) | MIC [32]: 12.5 µg/mL (≈ 48.4 µM); MIC [33]: 25 µg/mL (≈ 96.8 µM); Activity [24]: 47%; EC50 [15]: 5.51 µM; EC50 [16]: 3.36 µM; MIC [26]: 1.56 µg/mL (≈ 6.04 µM); EC50 [27]: 11.1 µM; Activity [28]: 3.9; EC50 [29]: 11.1 µM; Activity [30]: 67%; Activity [31]: 7%
